Compound activity (PubChem)
MrgX1 agonist = agonists of human MrgX1 receptor, primary screen, HEK293 cells, Fluo-4 calcium flux. AID 588627, 2011. hit rate 0.44% among 310,000. B-score at 10 µM. Fluo-4 calcium fluorescence, agonist mode; stronger effect = higher value;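 active means calcium response B-score plate-corrected fluorescence ratio at least 3 library SD, with starting fluorescence B-score inside 5 SD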
Target sequence (Q96LB2 whole entry, looked up): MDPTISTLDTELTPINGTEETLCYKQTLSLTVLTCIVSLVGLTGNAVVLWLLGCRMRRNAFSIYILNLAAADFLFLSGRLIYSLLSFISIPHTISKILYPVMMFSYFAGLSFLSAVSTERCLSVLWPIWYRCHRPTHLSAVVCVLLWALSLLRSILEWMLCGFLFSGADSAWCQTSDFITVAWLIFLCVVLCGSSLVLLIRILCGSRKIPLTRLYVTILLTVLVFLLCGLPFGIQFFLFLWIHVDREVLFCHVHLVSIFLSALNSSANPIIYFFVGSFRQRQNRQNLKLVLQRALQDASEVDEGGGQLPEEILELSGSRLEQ
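Test system: HEK293 cells stably expressing human MrgX1 receptor; amount: 15,000 cells per well; doses: compound delivered in addition one of three; times: overnight plating before 1 h dye loading; detection: Fluo-4 NW calcium-flux fluorescence, kinetic read; read-out basis: B-scored fluorescence response ratio; controls: positive and negative controls per plate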
MrgX1 allo act = positive allosteric modulators of MrgX1, primary screen, HEK293 cells, Fluo-4 calcium flux | B-score at 10 µM | AID 588675, 2011 | hit rate 0.63% among 310,000 | FDSS; stronger effect = higher value | Mas-related G-protein coupled receptor member X1 (Homo sapiens), Q96LB2;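 active means plate-corrected calcium response at least 3 library SD above typical, normal starting fluorescence, not activating the receptor alone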;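 further: compound read alongside a low EC10 to EC30 dose of BAM8-22 agonist; peak minus trough fluorescence over baseline measured at the second addition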
RGS4 act = RGS4 potentiators or activators, primary screen, cell-based, HEK293 M3R inducible RGS4, calcium flux; AID 463111, 2010; carbachol calcium flux Fluo4; stronger effect = lower value; B-score at 10 µM; hit rate 0.92% among 310,000;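 active means B-score of the integrated calcium signal more than 4 SD below the library mean, with starting fluorescence not abnormally high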;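 further: negative B-score means reduced calcium response which marks RGS4 activation or potentiation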
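Assay system: HEK293 FlpIn-TREx cells, stable M3R, doxycycline-inducible RGS4 / Probe or stimulus: carbachol, ECmax concentration / Times: overnight RGS4 induction, 30 min dye load 37 °C, 20 min compound RT / Signal: kinetic calcium fluorescence imaging with Fluo4-AM dye, 2 µM / Measure: Agonist-evoked peak-minus-minimum fluorescence over baseline, integrated ratio, B score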
MrgX1 antagonist = antagonists of human MrgX1 receptor, primary screen, HEK293 cells, Fluo-4 calcium flux. BAM8-22 antagonism; stronger effect = lower value. hit rate 1.3% among 310,000. Mas-related G-protein coupled receptor member X1 (Homo sapiens), Q96LB2. AID 588676, 2011. B-score at 10 µM;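 active means calcium-response B-score plate-corrected more than 3 library SD below zero, starting fluorescence within 5 deviations, no agonist response on first addition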;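 further: peak minus trough fluorescence over baseline after final BAM8-22 challenge near maximal dose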
RGS4 inh = RGS4 inhibitors, primary screen, cell-based, HEK293 M3R inducible RGS4, calcium flux; AID 463165, 2010; Regulator of G-protein signaling 4 (Homo sapiens), P49798; Fluo-4 calcium flux; stronger effect = higher value; triggered by carbachol at its EC20; B-score at 10 µM; hit rate 0.45% among 310,000;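 active means B-score, a plate-corrected calcium signal, over three deviations above library mean, with baseline fluorescence within five deviations of library mean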;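 further: RGS4 expression induced by doxycycline in cells with stable M3 receptor; B-score is computed from the integrated fluorescence ratio over baseline after carbachol; higher B-score means a larger calcium signal and so more RGS4 inhibition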
Target sequence (P49798 whole entry, looked up): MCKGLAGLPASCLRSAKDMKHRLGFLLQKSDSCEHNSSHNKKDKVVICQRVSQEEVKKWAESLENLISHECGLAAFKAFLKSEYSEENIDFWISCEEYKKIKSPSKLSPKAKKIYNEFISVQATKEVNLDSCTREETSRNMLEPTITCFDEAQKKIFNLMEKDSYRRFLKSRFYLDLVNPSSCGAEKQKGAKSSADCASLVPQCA
RGS4 inh valid = enhanced carbachol calcium response, M3R/RGS4 cells, RGS4 inhibitor project, cell-based, validation screen, HEK293 M3R/RGS4, calcium flux | carbachol calcium Fluo-4 fluorescence; carbachol added at its EC20; 0 = buffer wells, 100 = carbachol control | hit rate 65% among 1,700 | AID 492999, 2010 | calcium response, % at 10 µM | shares compounds with RGS4 inh;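 active means duplicate-averaged calcium response above the buffer-only control mean plus 5 SD of those controls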;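 further: integrated fluorescence ratio F max minus min over baseline F0; higher response in RGS4-induced cells means RGS4 inhibition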
M3R Ca ctr = carbachol calcium response in non-induced M3R cells, confirmation, counter-screen for RGS4 inhibitor project, cell-based, HEK293 M3R | hit rate 20% among 1,900 | carbachol calcium Fluo-4; submaximal (EC20) carbachol stimulus; buffer wells 0%, carbachol control wells 100% | shares compounds with RGS4 inh | AID 493000, 2010 | activity (percent), % at 10 µM; call rule not given here;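 further: RGS4 induction absent so cells express M3R without RGS4; higher means more calcium signal and flags a non-specific hit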
RGS4 inh ctr2 = second counter-screen for RGS4 inhibitors: non-induced cells without carbachol; shares compounds with RGS4 inh; HEK293 M3R/RGS4 non-induced, Fluo-4 calcium, no carbachol; normalised: buffer wells 0%, carbachol wells 100%; calcium response (agonist-mode artifact), % at 10 µM; hit rate 22% among 1,900; AID 493001;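 active means duplicate-averaged calcium rise in uninduced cells above buffer wells' mean plus 5 SD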
A number is an active result; – = inactive; · = no result shown. Shown are actives, neighbours in structure and some others; about 3.5% of the full set was active somewhere.

SMILES | MrgX1 agonist | MrgX1 allo act | RGS4 act | MrgX1 antagonist | RGS4 inh | RGS4 inh valid | M3R Ca ctr | RGS4 inh ctr2
C=C(C)Cn1c(SCC(=O)O)nnc1-c1ccccc1 | – | – | – | – | – | · | · | ·
Nc1c2c(nc3c1CCCC3)CCCC2 (tested in a mixture with another compound) | – | – | – | – | – | · | · | ·
COc1ccc(-c2csc(Nc3cc(C)ccn3)n2)cc1C | – | – | – | – | 9.77 | 34.0% | 39.0% | –
COC(=O)c1cc(=O)n(-c2ccc(F)cc2)c(=Nc2ccc(F)cc2)s1 | – | – | – | – | 13 | 30% | 54% | –
Cc1nc2c(=O)n(C)c(=O)n(C)c2nc1Cl | – | – | – | – | 12 | 36% | – | –
Nc1nc(Nc2ccccc2)nc(NCc2ccco2)c1[N+](=O)[O-] | – | – | – | – | – | – | – | –
Cc1noc2ncnc(Oc3cc(Cl)ccc3Cl)c12 | – | – | – | – | – | · | · | ·
C/C(=N\O)C(=O)Nc1ccccc1 | – | – | – | – | – | · | · | ·
NC(=O)CC(NC(=O)Cc1ccc(Br)cc1)c1ccc(NC2CCCCCC2)c([N+](=O)[O-])c1 (stereo not given) | – | – | – | – | – | – | – | –
CN(C)S(=O)(=O)c1ccc(N2CCCC2)c(C(=O)NCC2CCCO2)c1 (stereo not given) | – | – | – | – | – | · | · | ·
COc1ccc2c(c1)c(C(=O)CN1CCCCC1)c(C)n2C | – | – | – | – | – | · | · | ·
O=C(C[n+]1cccc(O)c1)Nc1ccc(Br)cc1 | – | – | – | – | – | · | · | ·
O=C(CC1NC(=O)NC1=O)Nc1ccc(Cl)cc1 (stereo not given) | – | – | – | – | – | · | · | ·
Cc1cccc(CC(=O)N2CCCC2)c1 | – | – | – | – | – | · | · | ·
COc1ccc2cc(C(C)C(=O)NC3CCC(O)CC3)ccc2c1 (stereo not given) | – | – | – | – | – | · | · | ·
COc1ccc(-n2c(SCC#N)nnc2-c2ccc(NS(=O)(=O)c3ccc(C)cc3)cc2)cc1 | – | – | – | – | 7.2 | 13% | – | –
CCOc1ccc(NC(=S)N2CCN(S(=O)(=O)c3ccc(C)cc3)CC2)cc1 | – | – | – | – | – | · | · | ·
CC(=O)c1ccc(S(=O)(=O)Nc2ccc(C(=O)NCC(c3cccs3)N3CCOCC3)cc2)cc1 (stereo not given) | – | – | – | – | – | · | · | ·
COc1ccccc1/C=C/C=N/n1c(-c2cc(C)[nH]n2)n[nH]c1=S | – | – | – | – | – | · | – | –
Cc1ccc(N2C(=O)Cc3ccccc3C2=O)cc1 | – | – | – | – | – | – | – | –
O=C(CSCC(=O)N1CCN(c2ccccc2)CC1)Nc1nc(-c2ccc(Cl)s2)cs1 | – | – | – | – | – | – | – | –
Cc1cccc(NC(=S)NNC(=O)c2csc3c2CCCC3)c1 | – | – | – | – | 6.23 | 20.5% | 54.5% | –
OCCOCCN1CCN(C2=Nc3ccccc3Sc3ccccc32)CC1 | – | – | – | – | – | · | · | ·
